{"source": "ChEMBL document CHEMBL2203081", "about": "(Bioorg Med Chem Lett, 2012)", "key": {"[1]": {"molecular_target": "Citron Rho-interacting kinase (Homo sapiens) (UniProt O14578)", "sequence (O14578 whole entry)": "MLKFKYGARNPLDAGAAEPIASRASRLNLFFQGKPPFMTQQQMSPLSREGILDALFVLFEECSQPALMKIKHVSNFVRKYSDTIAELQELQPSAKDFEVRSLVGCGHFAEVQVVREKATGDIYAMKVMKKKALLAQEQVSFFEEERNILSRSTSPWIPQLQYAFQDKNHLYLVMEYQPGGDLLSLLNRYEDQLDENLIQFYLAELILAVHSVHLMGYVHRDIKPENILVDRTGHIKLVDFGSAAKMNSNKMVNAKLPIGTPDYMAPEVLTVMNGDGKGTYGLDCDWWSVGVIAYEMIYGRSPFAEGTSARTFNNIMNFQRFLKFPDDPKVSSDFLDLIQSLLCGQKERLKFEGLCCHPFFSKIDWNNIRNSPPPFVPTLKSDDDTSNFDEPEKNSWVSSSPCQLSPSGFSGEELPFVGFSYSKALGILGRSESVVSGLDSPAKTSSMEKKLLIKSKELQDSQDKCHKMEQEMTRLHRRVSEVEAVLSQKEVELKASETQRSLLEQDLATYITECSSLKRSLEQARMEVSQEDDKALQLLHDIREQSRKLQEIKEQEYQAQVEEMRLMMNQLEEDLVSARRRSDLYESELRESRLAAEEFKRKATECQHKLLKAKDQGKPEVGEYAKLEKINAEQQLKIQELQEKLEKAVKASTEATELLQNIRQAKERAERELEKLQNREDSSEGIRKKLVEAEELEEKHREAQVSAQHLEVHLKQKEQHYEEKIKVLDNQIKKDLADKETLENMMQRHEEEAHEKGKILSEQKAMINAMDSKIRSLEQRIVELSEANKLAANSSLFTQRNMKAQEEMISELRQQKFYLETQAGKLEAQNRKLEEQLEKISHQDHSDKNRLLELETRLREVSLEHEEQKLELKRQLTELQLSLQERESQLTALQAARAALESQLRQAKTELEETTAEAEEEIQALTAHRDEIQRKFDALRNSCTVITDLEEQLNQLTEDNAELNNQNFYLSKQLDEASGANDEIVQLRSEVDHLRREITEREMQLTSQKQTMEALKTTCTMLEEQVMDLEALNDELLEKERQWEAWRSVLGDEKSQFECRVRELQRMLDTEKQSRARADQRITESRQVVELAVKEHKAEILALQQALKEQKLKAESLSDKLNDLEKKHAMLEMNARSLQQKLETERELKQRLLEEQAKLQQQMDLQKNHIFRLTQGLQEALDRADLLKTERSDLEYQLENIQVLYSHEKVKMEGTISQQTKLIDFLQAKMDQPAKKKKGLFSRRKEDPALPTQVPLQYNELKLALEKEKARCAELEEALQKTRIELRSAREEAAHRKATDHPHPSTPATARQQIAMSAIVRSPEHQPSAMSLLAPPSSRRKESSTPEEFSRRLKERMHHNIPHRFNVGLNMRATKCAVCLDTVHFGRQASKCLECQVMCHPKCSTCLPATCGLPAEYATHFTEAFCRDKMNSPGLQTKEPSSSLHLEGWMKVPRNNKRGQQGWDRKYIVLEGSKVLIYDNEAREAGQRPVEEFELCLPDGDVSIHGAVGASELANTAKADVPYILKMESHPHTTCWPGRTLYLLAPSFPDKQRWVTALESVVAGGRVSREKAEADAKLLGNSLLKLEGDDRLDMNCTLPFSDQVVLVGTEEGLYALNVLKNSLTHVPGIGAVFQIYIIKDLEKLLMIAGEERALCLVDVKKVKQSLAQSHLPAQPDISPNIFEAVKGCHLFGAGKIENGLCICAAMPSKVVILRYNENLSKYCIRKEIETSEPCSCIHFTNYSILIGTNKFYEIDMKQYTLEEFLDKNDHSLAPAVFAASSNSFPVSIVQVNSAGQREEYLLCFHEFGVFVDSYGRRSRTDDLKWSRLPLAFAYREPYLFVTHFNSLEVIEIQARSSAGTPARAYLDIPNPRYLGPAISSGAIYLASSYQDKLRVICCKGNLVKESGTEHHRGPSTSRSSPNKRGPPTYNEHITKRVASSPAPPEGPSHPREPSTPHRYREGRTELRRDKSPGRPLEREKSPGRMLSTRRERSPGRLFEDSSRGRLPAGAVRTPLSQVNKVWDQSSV", "test": "Inhibition of CIT assessed as residual activity at 10 uM relative to control"}, "[2]": {"molecular_target": "Cyclin-dependent kinase 9 (Homo sapiens) (UniProt P50750)", "sequence (P50750 whole entry)": "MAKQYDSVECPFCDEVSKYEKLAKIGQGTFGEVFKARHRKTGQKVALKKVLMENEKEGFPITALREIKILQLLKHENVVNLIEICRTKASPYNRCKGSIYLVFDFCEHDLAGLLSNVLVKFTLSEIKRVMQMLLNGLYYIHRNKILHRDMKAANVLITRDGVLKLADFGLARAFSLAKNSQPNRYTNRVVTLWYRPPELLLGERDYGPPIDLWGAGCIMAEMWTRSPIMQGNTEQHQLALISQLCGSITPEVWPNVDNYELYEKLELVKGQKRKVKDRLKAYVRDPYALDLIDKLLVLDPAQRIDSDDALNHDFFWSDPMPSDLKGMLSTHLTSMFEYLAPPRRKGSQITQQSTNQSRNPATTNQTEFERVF", "test": "Inhibition of CDK9 assessed as residual activity at 10 uM relative to control"}, "[3]": {"molecular_target": "Serine/threonine-protein kinase SIK2 (Homo sapiens) (UniProt Q9H0K1)", "sequence (Q9H0K1 whole entry, looked up)": "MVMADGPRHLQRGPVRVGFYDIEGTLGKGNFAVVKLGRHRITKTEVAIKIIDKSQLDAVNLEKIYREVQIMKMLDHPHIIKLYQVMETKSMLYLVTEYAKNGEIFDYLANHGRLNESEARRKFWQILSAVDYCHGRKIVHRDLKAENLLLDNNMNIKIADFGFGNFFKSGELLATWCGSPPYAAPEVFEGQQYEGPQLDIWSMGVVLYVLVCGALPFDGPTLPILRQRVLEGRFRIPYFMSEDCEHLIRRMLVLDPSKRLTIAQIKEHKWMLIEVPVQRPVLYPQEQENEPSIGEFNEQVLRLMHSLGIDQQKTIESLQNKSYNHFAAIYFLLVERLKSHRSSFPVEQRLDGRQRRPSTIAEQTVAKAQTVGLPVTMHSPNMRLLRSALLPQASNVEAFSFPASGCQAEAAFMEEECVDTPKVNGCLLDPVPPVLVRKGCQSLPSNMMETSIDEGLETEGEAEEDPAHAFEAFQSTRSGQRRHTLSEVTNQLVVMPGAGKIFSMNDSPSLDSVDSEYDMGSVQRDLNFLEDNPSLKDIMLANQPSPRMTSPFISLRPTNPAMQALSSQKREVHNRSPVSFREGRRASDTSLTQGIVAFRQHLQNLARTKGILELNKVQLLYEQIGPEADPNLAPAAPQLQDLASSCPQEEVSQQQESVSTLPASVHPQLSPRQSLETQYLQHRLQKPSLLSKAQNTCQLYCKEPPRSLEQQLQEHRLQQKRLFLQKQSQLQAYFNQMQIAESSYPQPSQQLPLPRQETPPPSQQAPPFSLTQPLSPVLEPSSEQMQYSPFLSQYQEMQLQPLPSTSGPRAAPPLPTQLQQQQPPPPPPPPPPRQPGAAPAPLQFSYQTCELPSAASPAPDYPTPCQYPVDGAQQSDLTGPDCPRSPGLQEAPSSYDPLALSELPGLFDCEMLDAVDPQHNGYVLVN", "test": "Inhibition of SIK2 assessed as residual activity at 10 uM relative to control"}, "[4]": {"molecular_target": "Serine/threonine-protein kinase 24 (Homo sapiens) (UniProt Q9Y6E0)", "test": "Inhibition of MST3 assessed as residual activity at 1 uM"}, "[5]": {"molecular_target": "Dual specificity mitogen-activated protein kinase kinase 1 (Homo sapiens) (UniProt Q02750)", "sequence (Q02750 whole entry)": "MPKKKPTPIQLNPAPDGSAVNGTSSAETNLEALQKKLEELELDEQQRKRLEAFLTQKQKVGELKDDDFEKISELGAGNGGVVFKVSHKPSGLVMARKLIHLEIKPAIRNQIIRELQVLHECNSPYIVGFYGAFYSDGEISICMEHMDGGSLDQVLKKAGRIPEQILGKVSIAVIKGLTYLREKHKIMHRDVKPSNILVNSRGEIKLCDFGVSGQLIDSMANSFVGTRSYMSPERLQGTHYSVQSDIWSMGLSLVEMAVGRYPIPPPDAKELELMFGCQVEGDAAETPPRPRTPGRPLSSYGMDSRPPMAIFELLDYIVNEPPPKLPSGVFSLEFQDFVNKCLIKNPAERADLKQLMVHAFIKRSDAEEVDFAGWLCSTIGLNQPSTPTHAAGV", "test": "Inhibition of MKK1 assessed as residual activity at 1 uM"}, "[6]": {"molecular_target": "Insulin receptor-related protein (Homo sapiens) (UniProt P14616)", "sequence (P14616 27-742 limits assumed)": "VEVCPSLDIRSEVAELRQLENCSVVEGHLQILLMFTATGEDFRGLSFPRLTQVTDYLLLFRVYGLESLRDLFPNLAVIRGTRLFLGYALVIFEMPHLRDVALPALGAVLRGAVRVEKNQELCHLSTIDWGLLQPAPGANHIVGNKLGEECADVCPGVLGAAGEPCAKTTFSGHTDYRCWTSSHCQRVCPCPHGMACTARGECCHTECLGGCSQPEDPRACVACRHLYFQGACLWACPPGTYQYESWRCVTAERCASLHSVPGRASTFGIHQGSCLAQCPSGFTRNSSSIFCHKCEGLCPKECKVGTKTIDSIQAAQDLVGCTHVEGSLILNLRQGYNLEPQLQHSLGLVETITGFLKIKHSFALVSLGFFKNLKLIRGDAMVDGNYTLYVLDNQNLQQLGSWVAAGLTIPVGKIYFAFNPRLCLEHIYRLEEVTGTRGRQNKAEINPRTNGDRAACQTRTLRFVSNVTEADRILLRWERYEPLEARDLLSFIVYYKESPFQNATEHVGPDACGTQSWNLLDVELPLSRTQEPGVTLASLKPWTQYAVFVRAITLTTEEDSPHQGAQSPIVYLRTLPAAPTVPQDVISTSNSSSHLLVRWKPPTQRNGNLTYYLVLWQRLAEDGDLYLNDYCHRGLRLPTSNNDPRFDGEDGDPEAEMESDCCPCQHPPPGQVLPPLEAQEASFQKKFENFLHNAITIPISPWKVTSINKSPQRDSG", "sequence (P14616 747-1297 limits assumed)": "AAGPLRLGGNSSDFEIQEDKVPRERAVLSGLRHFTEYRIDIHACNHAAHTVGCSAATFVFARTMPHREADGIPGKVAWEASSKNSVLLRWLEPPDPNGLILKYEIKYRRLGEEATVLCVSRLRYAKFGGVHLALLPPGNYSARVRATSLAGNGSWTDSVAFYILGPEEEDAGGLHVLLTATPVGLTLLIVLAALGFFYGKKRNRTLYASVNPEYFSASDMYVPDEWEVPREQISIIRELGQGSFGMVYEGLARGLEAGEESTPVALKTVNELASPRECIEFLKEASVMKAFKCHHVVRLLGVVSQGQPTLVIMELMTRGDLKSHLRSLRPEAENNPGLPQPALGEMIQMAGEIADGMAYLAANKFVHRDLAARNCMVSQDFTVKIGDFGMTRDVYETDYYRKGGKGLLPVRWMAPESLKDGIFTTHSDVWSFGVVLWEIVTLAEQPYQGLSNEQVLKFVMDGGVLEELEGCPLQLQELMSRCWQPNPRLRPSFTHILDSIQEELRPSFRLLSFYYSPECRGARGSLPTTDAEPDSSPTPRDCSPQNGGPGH", "test": "Inhibition of IRR assessed as residual activity at 1 uM", "in_short": "(§1)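 Radioactivity-based enzymatic activity assay of the named kinase, run as part of a 131-kinase specificity panel at the National Centre for Protein Kinase Profiling (Dundee). Residual activity was read at the stated single inhibitor concentration.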"}, "[7]": {"test_system": "Brain", "test": "Volume of distribution at steady state in Swiss albino mouse […] at 1 mg/kg, iv", "format": "ADME, organism-based", "design": "dose 1 mg/kg, route intravenous", "details": "in vivo"}, "[8]": {"molecular_target": "Serine/threonine-protein kinase SIK2 (Homo sapiens) (UniProt Q9H0K1)", "test": "Inhibition of SIK2 assessed as residual activity at 10 uM"}, "[9]": {"test": "Inhibition of PHK assessed as residual activity at 10 uM"}, "[10]": {"test_system": "Receptor-type tyrosine-protein kinase FLT3 (Homo sapiens), P36888 [D835Y]", "test": "Inhibition of FLT3 D835Y mutant assessed as residual activity at 10 uM relative to control"}, "[11]": {"molecular_target": "Homeodomain-interacting protein kinase 1 (Homo sapiens) (UniProt Q86Z02)", "test": "Inhibition of HIPK1 assessed as residual activity at 10 uM", "in_short": "as §1"}, "[12]": {"molecular_target": "Ephrin type-B receptor 6 (Homo sapiens) (UniProt O15197)", "test": "Inhibition of EPHB6 assessed as residual activity at 10 uM relative to control", "in_short": "(§2)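 Competition kinase-binding assay (KINOMEscan) across a non-redundant panel of 329 kinases beyond the radiometric panel; residual binding expressed relative to control.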"}, "[13]": {"molecular_target": "Ephrin type-A receptor 7 (Homo sapiens) (UniProt Q15375)", "test": "Inhibition of EPHA7 assessed as residual activity at 10 uM relative to control", "in_short": "as §2"}, "[14]": {"molecular_target": "Epidermal growth factor receptor (Homo sapiens) (UniProt P04626+P00533+Q15303+P21860)", "test": "Inhibition of EGFR S752-I759del mutant assessed as residual activity at 10 uM relative to control", "format": "protein assay", "in_short": "as §2"}, "[15]": {"molecular_target": "Serine/threonine-protein kinase 17B (Homo sapiens) (UniProt O94768)", "test": "Inhibition of DRAK2 assessed as residual activity at 10 uM relative to control", "in_short": "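Radioactivity-based enzymatic assay of kinase activity, run as part of a 131-kinase profiling panel at the National Centre for Protein Kinase Profiling, Dundee.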"}}, "data": [{"smiles": "O=C(Nc1cccnc1)c1cc(-c2ccnc(F)c2)ccc1OCc1ccccc1", "values": [{"measurement": "Activity", "setting": "[1]", "value": 48, "unit": "%"}, {"measurement": "Activity", "setting": "[2]", "value": 57, "unit": "%"}, {"measurement": "Activity", "setting": "[3]", "value": 26, "unit": "%"}, {"measurement": "Activity", "setting": "[4]", "value": 101, "unit": "%"}, {"measurement": "Activity", "setting": "[5]", "value": 77, "unit": "%"}, {"measurement": "Activity", "setting": "[6]", "value": 76, "unit": "%"}, {"measurement": "Vdss", "setting": "[7]", "value": 1.6, "unit": "L/kg"}, {"measurement": "Activity", "setting": "[8]", "value": 111, "unit": "%"}, {"measurement": "Activity", "setting": "[9]", "value": 75, "unit": "%"}, {"measurement": "Activity", "setting": "[10]", "value": 5.8, "unit": "%"}, {"measurement": "Activity", "setting": "[11]", "value": 61, "unit": "%"}, {"measurement": "Activity", "setting": "[12]", "value": 61, "unit": "%"}, {"measurement": "Activity", "setting": "[13]", "value": 60, "unit": "%"}, {"measurement": "Activity", "setting": "[14]", "value": 81, "unit": "%"}, {"measurement": "Activity", "setting": "[15]", "value": 72, "unit": "%"}]}]}
